We go through two molecules from ChEMBL document CHEMBL4020824, “Discovery of Potent and Orally Bioavailable Dihydropyrazole GPR40 Agonists” (J Med Chem, 2018).

Common to all, as to type: ADME, microsome
For data set [1], the system named is Liver. Description: Drug level in human liver microsomes treated with 2-((4S,5S)-1-(4-((1-(2-Fluoro-5-methoxyphenyl)piperidin-4-yl)-oxy)phenyl)-4-methyl-3-(trifluoromethyl)-4,5-dihydro-1H-pyrazol-5-yl)acetic acid at 1 to 3 uM incubated for 20 mins in presence of NADPH measured after 90 mins by LC/MS/MS analysis. An outline of the steps: (§1)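 Human or rat liver microsomal incubations. The read-outs were % parent remaining, % D-ring dealkylation metabolites, % GSH adducts, and half-life (min). The metabolites followed were CYP450-mediated oxidative de-alkylation products (phenols) and GSH conjugates.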
On the technique in general: Microsomes from liver hold many membrane-bound enzymes, among them those of drug oxidation.

Data set [2] concerns Liver. Description: Drug level in rat liver microsomes treated with 2-((4S,5S)-1-(4-((1-(2-Fluoro-5-methoxyphenyl)piperidin-4-yl)-oxy)phenyl)-4-methyl-3-(trifluoromethyl)-4,5-dihydro-1H-pyrazol-5-yl)acetic acid at 1 to 3 uM incubated for 20 mins in presence of NADPH measured after 90 mins by LC/MS/MS analysis. An outline of the steps: as §1
The test system of data set [3] is Liver. In words: Drug level in human liver microsomes treated with 2-((4S,5S)-1-(4-(((3R,4R)-1-(5-Chloro-2-methoxypyridin-4-yl)-3-methylpiperidin-4-yl)oxy)phenyl)-4-methyl-3-(trifluoromethyl)-4,5-dihydro-1H-pyrazol-5-yl)acetic acid at 1 to 3 uM incubated for 20 mins in presence of NADPH measured after 90 mins by LC/MS/MS analysis. Summed up: as §1
In data set [4] the test system is Liver. In words: Drug level in rat liver microsomes treated with 2-((4S,5S)-1-(4-(((3R,4R)-1-(5-Chloro-2-methoxypyridin-4-yl)-3-methylpiperidin-4-yl)oxy)phenyl)-4-methyl-3-(trifluoromethyl)-4,5-dihydro-1H-pyrazol-5-yl)acetic acid at 1 to 3 uM incubated for 20 mins in presence of NADPH measured after 90 mins by LC/MS/MS analysis. An outline of the steps:
as §1

Regarding `C[C@@H]1C(C(F)(F)F)=NN(c2ccc(OC3CCN(c4cc(O)ccc4F)CC3)cc2)[C@H]1CC(=O)O`, the Drug uptake result in the data set with Liver [1] and with Liver [2] was “Metabolite_Detected” in each case.

Take `C[C@@H]1CN(c2cc(O)ncc2Cl)CC[C@H]1Oc1ccc(N2N=C(C(F)(F)F)[C@@H](C)[C@@H]2CC(=O)O)cc1`: the Drug uptake result with Liver [3] and in the data set with Liver [4] was “Metabolite_Detected” each time.
